The values that follow come from ChEMBL document CHEMBL1128385, “Three-dimensional quantitative structure-activity relationships of somatostatin analogues. 1. Comparative molecular field analysis of growth hormone release-inhibiting potencies” (J Med Chem, 1995).

The species entered for the assay is Rattus norvegicus. The assay is described as follows: In vitro GH release inhibiting potency on anterior pitutaries from adult male rats, relative to somatostatin. In kind it is functional. Put shortly:
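Rat anterior pituitary cells (adult males, 200-250 g), trypsin/DNase dispersed, plated 2 × 10^5 cells/well, cultured 96 h at 37 °C in serum-supplemented DMEM. After washing, cells were pulsed 3 h at 37 °C with 1 nM GRF(1-29)NH2 ± graded analogue doses in medium 199/1% BSA, quadruplicate wells. Medium GH was measured by double-antibody RIA. Potency relative to somatostatin (=1.0) came from four-point assay (mean of ≥3 experiments) or IC50 comparison.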

Turning to `C[C@@H](O)[C@@H]1NC(=O)[C@H](CCCCN)NC(=O)[C@@H](Cc2c[nH]c3ccccc23)NC(=O)[C@H](Cc2ccc(Cl)cc2)NC(=O)[C@H](Cc2ccccc2)NC(=O)CCCCCCNC(=O)[C@H](Cc2ccccc2)NC1=O` (stereo in doubt), the GHI turned out to be 1.4.
